The entries come from a sample that favours hits as a whole.
H69AR growth 86K = proliferation blockers of H69AR lung cancer cells, primary screen, cell-based, human, 86K library. H69AR lung tumor viability, ATP luminescence, 72 h; stronger effect = lower value. viability, % at 10 µM. actives 6% (n = 85,000). AID 598, 2007;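 active = viability at or below 40%; inactive = viability above 40%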;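 note: multidrug resistant small cell line overexpressing MRP-1 efflux transporter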
HUVEC prolif 384 = inhibitors of HUVEC proliferation, primary screen, cell-based, 384-well; viability, % at 10 µM (by protocol); actives 1.1% (n = 86,000); CellTiter-Glo luminescence, 72 h; stronger effect = lower value;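 active = viability at or below 30%; inactive = viability above 30%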
bCat KO growth = primary screen for growth suppressors in beta-catenin knockout HCT116 cells (colon tumor, human); HCT116 beta-catenin knockout viability, CellTiter-Glo, 60 h; stronger effect = lower value; viability, % at 10 µM; actives 1.5% (n = 140,000);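 active = viability at or under a set limit, the compound median less 4 SD, cut at about 6% in these data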
HCT116 PTEN-null = growth suppression of PTEN-null HCT116, primary screen, cell-based, CellTiter-Glo. actives 1.2% (n = 140,000). HCT116 PTEN-null viability, 60 h; stronger effect = lower value. viability, % at 10 µM;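 active = viability at or below a set limit, 4 SD under the median of all tested compounds, cut at about 3.7% in these data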;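 note: PTEN knockout HCT116 line with beta catenin targeted HCT116 as companion control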
Fibroblast inh = antiproliferative effect on LL 47 fibroblasts – human, LL 47 cells, CellTiter-Glo luminescence, primary screen. LL 47 human lung fibroblast viability, ATP luminescence; stronger effect = lower value. viability, % at 10 µM. actives 1.1% (n = 85,000);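 active = viability at or below 50% in the single dose screen; inactive = viability above 50%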;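 note: compound exposure lasted 72 h before the ATP readout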
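Test system: LL 47 human lung fibroblasts / Incubation: 72 h compound exposure at 37 °C after overnight plating / Technique: luminescent ATP detection, CellTiter-Glo / Compound dosing: 0.1% DMSO in all compound wells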
A number is an active result; n = inactive; x = no result shown.

SMILES | H69AR growth 86K | HUVEC prolif 384 | bCat KO growth | HCT116 PTEN-null | Fibroblast inh
O=C(CNS(=O)(=O)c1ccccc1)NCC(=O)OCc1ccc(C(=O)c2ccccc2)cc1 | x | x | n | n | x
C=CCOc1cccc(C2c3c(oc4ccccc4c3=O)C(=O)N2c2ccccn2)c1 (stereo not drawn) | 26.3 | n | n | n | n
CCCCC(=O)Nc1ccc(NC(=S)NC(=O)c2cccs2)cc1OC | x | x | n | n | x
CCOc1ccccc1C1CC(=O)NC2=C1C(=O)CCC2 (stereo not drawn) | 23.4 | n | n | n | n
O=[N+]([O-])c1ccc(/C=N/n2cnc3ccccc32)s1 | x | x | 2.4 | 3.0 | x
N#Cc1ccsc1NC(=O)CSc1ncnc2ccccc12 | 38 | n | n | n | n
CON1C(=O)C(=O)N(OC)C2CCCCC21 (stereo not drawn) | x | x | n | n | x
Cc1ccccc1-c1nnc(Cc2ccccc2)o1 | x | x | n | n | x
CCOC(=O)c1cn(-c2nc(-c3ccc(Cl)c(Cl)c3)cs2)c2c(F)c(N3CCOCC3)c(F)cc2c1=O | x | x | 1.7 | 1.2 | x
C=CCOC(=O)C1=C(C)NC(=S)NC1c1cccs1 (stereo not drawn) | x | x | n | n | x
COc1cc2c(cc1NC(=O)CN1CCN(S(=O)(=O)c3ccccc3F)CC1)oc1ccccc12 | 40 | n | n | n | n
Cc1ccc(C(=O)NCc2ccco2)cc1Br | n | n | n | n | n
CC(C)(C)C(=O)[C@@H]1[C@@H]2C(=O)N(Cc3ccccc3)C(=O)[C@@H]2[C@H]2c3ccccc3C=CN12 | 34 | n | n | n | n
Cc1nc2ccccc2n1/N=C/c1ccc([N+](=O)[O-])s1 | x | x | 1.5 | 1.7 | x
CC(=O)NC(Cc1ccccc1C)C(=O)NC1CCN(c2ncccc2[N+](=O)[O-])CC1 (stereo not drawn) | x | x | n | n | x
CCC(C)n1c(=S)[nH]c2c(sc3ccc([N+](=O)[O-])cc32)c1=O (stereo not drawn) | x | x | n | n | x
CC1CCN(S(=O)(=O)c2ccc(S(=O)(=O)NCc3ccccc3)cc2)CC1 | 38 | n | n | n | n
O=C(CSC1=NS(=O)(=O)c2ccccc21)Nc1ccccc1 | 18.9 | n | n | n | n
C=CCSc1nc(=O)n2cccc(C)c2n1 | x | x | n | n | x
CCc1cccc(CC)c1NC(=O)/C(C#N)=C/c1ccccc1C(F)(F)F | x | x | 1.5 | 1.8 | x
COc1ccccc1-c1cc(C(=O)Nc2cc(C)n(Cc3ccc(Cl)cc3)n2)no1 | 5.4 | n | n | n | n
CC(C)CCNC(=O)c1cnn2c(C(F)(F)F)cc(-c3ccco3)nc12 | n | n | n | n | n
CCOC(=O)c1c(NC(C)=O)sc2c(OC)c(Br)ccc12 | 38 | n | n | n | n
Cc1ccc(C)c(NC(=O)C(Sc2ncnc3ccccc23)c2ccccc2)c1 (stereo not drawn) | x | x | n | 1.2 | x
Cc1ccc(S(=O)(=O)N(Cc2cc3cccc(C)c3[nH]c2=O)c2ccccc2)cc1 | x | x | n | n | x
SMILES | H69AR growth 86K | HUVEC prolif 384 | bCat KO growth | HCT116 PTEN-null | Fibroblast inh
CCCCCCCCCCCCCCCC[n+]1ccc(C(N)=O)cc1 | x | x | 1.1 | 1.1 | x
COc1ccc(/C=N\NC(=O)c2nn(C)cc2Cl)cc1CN1CCOCC1 | x | x | n | n | x
COc1cccc(NC(=O)N(CCCN2CCOCC2)C(C)c2cc3ccccc3o2)c1 (stereo not drawn) | 32.4 | n | n | n | n
CC1Cc2ccccc2N1C(=O)COC(=O)Cn1nnc(-c2ccccc2)n1 (stereo not drawn) | 22 | n | n | n | n
COc1cc(OC)c(-c2cc(C(=O)O)ccc2OC)c(OC)c1 | x | x | n | n | x
O=c1oc2cc(O)ccc2c2c1CCCC2 | n | n | n | n | n
CC1=CC(C)(C)Nc2ccc(OC(=O)CCN3C(=O)c4ccccc4C3=O)cc21 | x | x | 1.2 | 1.5 | x
CC1(C)C2CCC1(CS(=O)(=O)Nc1ccc(S(=O)(=O)N3CCCCC3)cc1)C(=O)C2 (stereo not drawn) | x | x | n | n | x
O=C(NCc1ccccc1Cl)c1cccc(C(F)(F)F)c1 | x | x | n | n | x
Cc1ccc(NC(=O)C2(NC(=O)c3ccccn3)CCCCC2)cc1Br | x | x | n | n | x
CCC(C)(C)n1nnnc1C(c1cc2cc(C)cc(C)c2[nH]c1=O)N1CCCC1 (stereo not drawn) | x | x | n | n | x
O/N=C1\CCCc2ccc(Cl)cc21 | x | x | n | n | x
Cc1ccc(C(=O)N/C(=C/C=C\c2ccccc2)C(=O)NCc2ccco2)cc1 | x | x | n | n | x
COc1cccc(NC(=O)Cc2nc(-c3ccccc3)sc2-c2ccc(C)cc2)c1 | x | x | n | n | x
Cc1ccc(S(=O)(=O)Nc2ccnc3ccccc23)cc1 | n | n | n | n | n
Cc1ccc(S(=O)(=O)/N=C2/C=C(Sc3ncn[nH]3)C(=O)c3ccccc32)cc1 | x | x | n | n | x
CCOC(=O)c1c(Cc2cccc(Cl)c2)c[nH]c1C | x | x | n | n | x
Cc1[nH]n2c(=O)cc(-c3ccc([N+](=O)[O-])cc3)nc2c1-c1ccccc1 | 14.9 | 8.6 | x | x | n
O=C(Nc1cccc(C(F)(F)F)c1)N1CCN(C(=O)Nc2cccc(C(F)(F)F)c2)CC1 | x | x | n | n | x
O=C(CSc1nnc(-c2ccccc2O)o1)Oc1ccc(OCc2ccccc2)cc1 | 27 | n | n | n | n
CCOC(=O)c1ccc2c(c1)nc(COc1ccccc1C#N)n2CC | 20 | n | x | x | n
Cc1ccc(C(=O)CC(=O)c2cc(Cl)ccc2O)cc1 | 5.2 | 9.4 | n | n | 30
O=C(COC(=O)c1c2c(nc3ccccc13)CCCC2)Nc1ccc2c(c1)OCO2 | 36.4 | n | n | n | n

Screening data from PubChem BioAssay.
